From ChEMBL document CHEMBL1138407, “Bioactive bibenzyl derivatives and fluorenones from Dendrobium nobile” (J Nat Prod, 2007) come the findings set out here.

Active and inactive are the calls of the source. No cut-off for these calls is given here. Bounds are passed on as bounds.

One data set deals with RAW. Nature of the data set: Inhibition of LPS and IFN-gamma-activated NO production in murine RAW 264.7 cells. The settings on record: Mus musculus.
The nature of data set [1]: Antioxidant activity assessed by ORAC assay. The format is functional. In outline: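 Samples at several concentrations combined with potassium phosphate buffer (7.5 mM as added) and sodium fluorescein probe (63 nM as added), then preincubated 5 min at 37 °C. Reaction started with AAPH (12.8 mM as added). Fluorescence (ex 485/em 538 nm) read every 2 min until decay neared zero. Trolox standard. Done in triplicate, reported as mean ± SD in μmol Trolox equivalents per μmol sample.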

Data set [2] has as its system Radical scavenging activity. Nature of the data set: Antioxidant activity assessed by DPPH radical scavenging assay. The class given is functional. In outline: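 Test samples at several concentrations in EtOH mixed 1:1 by volume with a 200 μM DPPH solution in EtOH. After 1 min shaking, incubated 30 min at room temperature in the dark, then A517 read. Sample-only wells without DPPH corrected for colour. Done in triplicate, reported as mean ± SD. IC50 is the sample concentration scavenging 50% of DPPH.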

Data set [3] can be described thus: Cytotoxicity against murine RAW 264.7 cells by MTT assay. The format is cell-based. As to conditions: mouse. Put shortly:
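MTT viability measured in RAW 264.7 cultures from the LPS/IFN-γ-stimulated NO assay, in duplicate, to flag cytotoxic concentration ranges.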

`Oc1ccc(/C=C/c2cc(O)cc(O)c2)cc1` [RESVERATROL] yielded an IC50 in the data set with RAW of 23.5 µM.

Take `COc1cc(O)cc(CCc2ccc(O)c(OC)c2)c1` [GIGANTOL]: the IC50 in the data set with RAW worked out at 32.9 µM; in data set [2], 56.4 µM. The result in data set [1] was Active.

In the case of `COc1ccc(CCc2cc(OC)c(OC)c(OC)c2)cc1OC`, the IC50 is 48.2 µM in the data set on RAW and over 200 µM in data set [2]. In addition, the result in data set [1] was inactive.

As for `COc1cc(CC(O)c2cc(OC)c(O)c(OC)c2)ccc1O` (stereo not given) [NOBILIN D], the IC50 was found to be 15.3 µM in the data set on RAW and 19.9 µM in data set [2]. Also, the outcome in data set [1] was Active.

For the molecule `COc1cc(O)cc2c1-c1ccc(O)cc1C2=O` [NOBILONE], the values for the IC50 (in the data set with RAW; in data set [2]) were 38.1 µM and over 200 µM, respectively. For the same molecule, the result in data set [1] was Active.

In data set [2], `COc1cccc(CCc2cc(O)c(O)c(OC)c2)c1` had a concentration for half-maximal inhibition (IC50) of 40.3 µM.

For `Cc1cc(C(C)(C)C)c(O)c(C(C)(C)C)c1` [BUTYLATED HYDROXYTOLUENE], the IC50 in data set [2] is 90.9 µM.

Consider `COc1cccc(CCc2cc(OC)c(O)c3c2C(Cc2cccc(OC)c2)c2cc(O)c(O)c(OC)c2O3)c1` (stereo not given) [NOBILIN E], for which the figures for the IC50 (in the data set with RAW; in data set [2]) were 19.2 µM and 21 µM, respectively.

For `COc1ccc(CCc2cc(OC)c(O)c(OC)c2)cc1OC`, the Activity entry in data set [3] is given as “Toxic”. In addition, the result in data set [1] was Active. Further, the half-maximal inhibitory concentration (IC50) in data set [2] amounted to 14 µM.

As for `COc1cc(CCc2cc(OC)c(O)c(OC)c2)ccc1O` [MOSCATILIN], the IC50 with RAW was found to be 36.8 µM; in data set [2], 14.5 µM. In addition, in data set [1], the outcome was Active.

Consider `COc1cc(CCc2cc(OC)c(OC)c(OC)c2)ccc1O`, for which the Activity entry in data set [3] is listed as “Toxic”. Besides, the result in data set [1] was Active. Moreover, half-maximal inhibition in data set [2] (IC50) required 21.8 µM.

In turn, `O=C1O[C@H]([C@@H](O)CO)C(O)=C1O` [ASCORBIC ACID] displayed an IC50 in data set [2] of 18 µM.

With `COc1cc(O)cc2c1-c1c(O)ccc(O)c1C2=O`, the IC50 in the data set on RAW came out at 13.4 µM; in data set [2], 16.2 µM. The outcome in data set [1] was Active.
